Laboratory results: ChEMBL document CHEMBL2163200, “Synthesis, biological evaluation, and structure-activity relationships of novel substituted N-phenyl ureidobenzenesulfonate derivatives blocking cell cycle progression in S-phase and inducing DNA double-strand breaks” (J Med Chem, 2012)
The source made the active and inactive calls. The rule behind the calls is not given here.

Experiments:
Jurkat [1] = test: Cell cycle arrest in human Jurkat E6-1 cells assessed as accumulation at S phase at 200 uM after 24 hrs by FACS flow cytometry; type: functional
Procedure, shortened: (§1)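 Jurkat E6 cells grown in RPMI 1640 with 10% FBS at 37 °C, 5% CO2. Compounds were serially diluted in medium starting 50% above the M21 IC50. 4.0 × 10^5 cells were exposed for 24 h, then washed and spiked with chicken red blood cells as internal standard. Cells were fixed in ice-cold ethanol, stained with 1 μg/mL DAPI on ice for 1 h, and phase distribution was read by flow cytometry. The control was 0.5% DMSO.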

Jurkat [2] = test: Cell cycle arrest in human Jurkat E6-1 cells assessed as accumulation at G2/M phase at 200 uM after 24 hrs by FACS flow cytometry; type: functional; procedure, shortened: as §1
HT-29 = test: Cytotoxicity against human HT-29 cells after 48 hrs by SRB assay; type: functional, cell-based; details: HT-29, 48 h
Procedure, shortened: (§2)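 NCI sulforhodamine B protocol. Cells were grown in high-glucose DMEM with 5% FBS and seeded per well at 4 × 10^3 (HT-29), 3.5 × 10^3 (M21) or 3 × 10^3 (MCF-7), then allowed 24 h to attach. Serial dilutions from 200 μM to 780 nM final were applied in DMSO <0.5% for 48 h. Cells were fixed with cold TCA (10% final) and stained with SRB, with absorbance read at 530–568 nm. Growth inhibition was computed against day-0 plates, giving the 50% inhibitory concentration. At least two experiments in triplicate, CV <10%.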

M21 [3] = test: Cytotoxicity against human M21 cells after 48 hrs by SRB assay; type: functional, cell-based; details: M21, 48 h; procedure, shortened: as §2
MCF7 = test: Cytotoxicity against human MCF7 cells after 48 hrs by SRB assay; type: functional, cell-based; details: MCF7, 48 h; procedure, shortened: as §2
Jurkat [4] = test: Cell cycle arrest in human Jurkat E6-1 cells assessed as accumulation at G0/G1 phase at 200 uM after 24 hrs by FACS flow cytometry; type: functional
Procedure, shortened: (§3)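 Jurkat E6 cells cultured in RPMI 1640 with 10% FBS at 37 °C, 5% CO2. Compounds serially diluted in medium, starting 50% above the M21 IC50. 4.0 × 10^5 cells were exposed for 24 h. Cells were washed with PBS, chicken red blood cells added as internal standard, and fixed in ice-cold EtOH. After 1 h on ice in PBS with 1 μg/mL DAPI, phase distribution was read by flow cytometry. DMSO-treated cells served as control.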

HT-1080 [5] = test: Antitumor activity against human HT1080 cells xenografted in chicken chorioallantoic membrane assessed as inhibition of tumor growth at 1 ug per egg, iv administered on day 11 measured on day 17 by CAM assay; type: functional
Procedure, shortened: (§4)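 HT-1080 fibrosarcoma cells (3.5 × 105/egg) were applied onto freshly exposed CAM of fertilized chicken eggs. On day 11, drug from a DMSO stock was diluted in Cremophor EL/99% ethanol/PBS (1/1/14 v/v) and 100 μL was injected into a vein under the CAM. Groups of 10–12 eggs were kept to day 17, embryos were euthanized at 4 °C for ≥4 h, and tumor wet weight was recorded.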

[6] = Toxicity in fertilized chicken embryo assessed as mortality rate at 1 ug per egg, iv administered on day 11 measured on day 17 by CAM assay; type: organism-based, Gallus gallus; details: in vivo, read-out: Activity
Procedure, shortened: (§5)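 Fertilized chicken eggs grafted on the CAM with HT-1080 cells (3.5 × 105/egg) received a 100 μL intravenous injection under the CAM on day 11. The drug was diluted in Cremophor EL/99% ethanol/PBS (1/1/14 v/v). Groups held 10–12 eggs and were incubated until day 17, when dead embryos and signs of toxicity were counted per group.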

Jurkat [7] = test: Cell cycle arrest in human Jurkat E6-1 cells assessed as accumulation at G0/G1 phase at 2.5 uM after 24 hrs by FACS flow cytometry; type: functional; procedure, shortened: as §3
Jurkat [8] = test: Cell cycle arrest in human Jurkat E6-1 cells assessed as accumulation at S phase at 2.5 uM after 24 hrs by FACS flow cytometry; type: functional; procedure, shortened: as §1
Jurkat [9] = test: Cell cycle arrest in human Jurkat E6-1 cells assessed as accumulation at G2/M phase at 2.5 uM after 24 hrs by FACS flow cytometry; type: functional; procedure, shortened: as §1
M21 [10] = test: Induction of DNA damage response in human M21 cells assessed as phosphorylation of H2AX into gammaH2AX at IC50 after 24 hrs by DAPI staining-based immunofluorescence assay; type: functional, cell-based
Procedure, shortened: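 M21 cells (1 × 10^5) on fibronectin-coated coverslips, grown 24 h, then exposed to agent for 24 h at 37 °C; 0.5% DMSO control. Fixed with 3.7% formaldehyde and permeabilized with 0.1% saponin/3% BSA. Probed with mouse anti-H2AX pS139 antibody for 2 h at room temperature. Nuclei counterstained with DAPI; nuclear γH2AX foci viewed by epifluorescence microscopy.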

HT-1080 [11] = test: Antitumor activity against human HT1080 cells xenografted in chicken chorioallantoic membrane assessed as inhibition of tumor growth at 30 ug per egg, iv administered on day 11 measured on day 17 by CAM assay; type: functional; procedure, shortened: as §4
[12] = Toxicity in fertilized chicken embryo assessed as mortality rate at 30 ug per egg, iv administered on day 11 measured on day 17 by CAM assay; type: organism-based, Gallus gallus; details: in vivo, read-out: Activity; procedure, shortened: as §5
Jurkat [13] = test: Cell cycle arrest in human Jurkat E6-1 cells assessed as accumulation at G0/G1 phase at 176 uM after 24 hrs by FACS flow cytometry; type: functional; procedure, shortened: as §3
Jurkat [14] = test: Cell cycle arrest in human Jurkat E6-1 cells assessed as accumulation at S phase at 176 uM after 24 hrs by FACS flow cytometry; type: functional; procedure, shortened: as §1
Jurkat [15] = test: Cell cycle arrest in human Jurkat E6-1 cells assessed as accumulation at G2/M phase at 176 uM after 24 hrs by FACS flow cytometry; type: functional; procedure, shortened: as §1
Jurkat [16] = test: Cell cycle arrest in human Jurkat E6-1 cells assessed as accumulation at S phase at 23 uM after 24 hrs by FACS flow cytometry; type: functional; procedure, shortened: as §1
Jurkat [17] = test: Cell cycle arrest in human Jurkat E6-1 cells assessed as accumulation at G2/M phase at 23 uM after 24 hrs by FACS flow cytometry; type: functional; procedure, shortened: as §1
Jurkat [18] = test: Cell cycle arrest in human Jurkat E6-1 cells assessed as accumulation at G0/G1 phase at 23 uM after 24 hrs by FACS flow cytometry; type: functional; procedure, shortened: as §3
Jurkat [19] = test: Cell cycle arrest in human Jurkat E6-1 cells assessed as accumulation at G0/G1 phase at 59 uM after 24 hrs by FACS flow cytometry; type: functional; procedure, shortened: as §3
Jurkat [20] = test: Cell cycle arrest in human Jurkat E6-1 cells assessed as accumulation at S phase at 59 uM after 24 hrs by FACS flow cytometry; type: functional
Procedure, shortened: (§6)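 Jurkat E6 T-lymphoblasts in RPMI 1640 with 10% FBS, 37 °C, 5% CO2. […] Chicken red blood cells were added as internal standard. Cells were fixed in ice-cold EtOH and stained with 1 μg/mL DAPI on ice for 1 h before flow cytometry of phase distribution. Vehicle control was 0.5% DMSO.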

Jurkat [21] = test: Cell cycle arrest in human Jurkat E6-1 cells assessed as accumulation at G2/M phase at 59 uM after 24 hrs by FACS flow cytometry; type: functional; procedure, shortened: as §1
Jurkat [22] = test: Cell cycle arrest in human Jurkat E6-1 cells assessed as accumulation at G0/G1 phase at 30 uM after 24 hrs by FACS flow cytometry; type: functional; procedure, shortened: as §3
Jurkat [23] = test: Cell cycle arrest in human Jurkat E6-1 cells assessed as accumulation at S phase at 30 uM after 24 hrs by FACS flow cytometry; type: functional; procedure, shortened: as §6
Jurkat [24] = test: Cell cycle arrest in human Jurkat E6-1 cells assessed as accumulation at G2/M phase at 30 uM after 24 hrs by FACS flow cytometry; type: functional; procedure, shortened: as §1

CCc1ccccc1NS(=O)(=O)c1cccc(NC(=O)NCCCCl)c1
Activity (Jurkat [1]): 35%
Activity (Jurkat [2]): 15%
IC50 (HT-29): 96 µM
IC50 (M21 [3]): > 200 µM
IC50 (MCF7): 43 µM
Activity (Jurkat [4]): 50%

COc1ccc(/C=C\c2cc(OC)c(OC)c(OC)c2)cc1O [COMBRETASTATIN A4]
TGI (HT-1080 [5]): 49%
mortality at 6 days [6]: 21%

CCNC(=O)Nc1ccc(S(=O)(=O)Oc2ccccc2C)cc1
Activity (Jurkat [7]): 23%
Activity (Jurkat [8]): 61%
Activity (Jurkat [9]): 16%
Activity (M21 [10]): Active
TGI (HT-1080 [11]): 68%
mortality at 6 days [12]: 9%
IC50 (HT-29): 12 µM
IC50 (M21 [3]): 3.1 µM
IC50 (MCF7): 4.5 µM

Cc1ccccc1NS(=O)(=O)c1ccc(NC(=O)NCCCCl)cc1
Activity (Jurkat [1]): 38%
Activity (Jurkat [2]): 15%
IC50 (HT-29): 64 µM
IC50 (M21 [3]): > 200 µM
IC50 (MCF7): > 200 µM
Activity (Jurkat [4]): 47%

CCNC(=O)Nc1ccc(S(=O)(=O)Nc2ccccc2C)cc1
Activity (Jurkat [13]): 31%
Activity (Jurkat [14]): 55%
Activity (Jurkat [15]): 14%
IC50 (HT-29): > 200 µM
IC50 (M21 [3]): > 200 µM
IC50 (MCF7): > 200 µM

CCCc1ccccc1NS(=O)(=O)c1cccc(NC(=O)NCC)c1
Activity (Jurkat [16]): 43%
Activity (Jurkat [17]): 18%
IC50 (HT-29): 41 µM
IC50 (M21 [3]): 60 µM
IC50 (MCF7): 40 µM
Activity (Jurkat [18]): 39%

CCNC(=O)Nc1ccc(S(=O)(=O)Nc2ccccc2CC)cc1
Activity (Jurkat [19]): 21%
Activity (Jurkat [20]): 41%
Activity (Jurkat [21]): 38%
IC50 (M21 [3]): 90 µM

CCCc1ccccc1NS(=O)(=O)c1ccc(NC(=O)NCC)cc1
Activity (Jurkat [22]): 19%
Activity (Jurkat [23]): 35%
Activity (Jurkat [24]): 46%
IC50 (HT-29): 32 µM
IC50 (M21 [3]): 41 µM
IC50 (MCF7): 37 µM

CCc1ccccc1NS(=O)(=O)c1ccc(NC(=O)NCCCCl)cc1
Activity (Jurkat [1]): 39%
Activity (Jurkat [2]): 16%
IC50 (HT-29): > 200 µM
IC50 (M21 [3]): > 200 µM
IC50 (MCF7): > 200 µM
Activity (Jurkat [4]): 45%
